Measured values reported in article PMC6598219 (Saudi Pharmaceutical Journal : SPJ, 2019).
Converted amounts (≈) assume the structure as drawn.

What was measured:
[1] = ABTS radical cation scavenging activity
How it was run: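 ABTS radical cation formed by mixing aqueous 7 mmol/L ABTS and 2.45 mmol/L potassium persulfate 1:1 and keeping in the dark 6 h at room temperature. The radical was diluted in ethanol and equilibrated at 30 °C. Test compound aliquots at 20, 40, 60, 80 and 100 µg/mL were added, incubated 30 °C for 20 min, and read at 734 nm with BHA as reference. Scavenging % = (Ac − Aa)/Ac × 100. Results given as mean ± SD.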

[2] = DPPH free radical scavenging activity
How it was run: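 Test compound aliquots at 20, 40, 60, 80 and 100 µg/mL were added to 0.004% DPPH solution, and absorbance was read at 520 nm after 30 min. BHA served as reference and methanol as control. Inhibition % = (Ao − At)/Ao × 100, with Ao the control absorbance. Results given as mean ± SD.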

Question: What does the source list for `COc1ccc(O)c(C(C)(C)C)c1` [BHA, butylated hydroxyanisole]?
Answer: ABTS scavenging property (%) ([1]; at 100 µg/mL concentration): 98.20 ± 4.60%; IC50, ABTS radical scavenging ([1]; mean of three replicates): 28.70 ± 5.20 µg/mL (≈ 159 µM); DPPH free radical scavenging property (%) ([2]; at 100 µg/mL): 93.4 ± 1.6%; IC50, DPPH free radical scavenging ([2]; mean of three replicates): 34.50 ± 6.20 µg/mL (≈ 191 µM)
